FN deposition inh: fibronectin deposition inhibition | AH1F fibroblasts, Alexa488-fibronectin deposition fluorescence, overnight | inhibition, % at 12.6 µM | 350,000 tested, 0.086% active | AID 743247;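 active = mean inhibition across replicates of 30% or more, regardless of how many single replicates reach that level; inconclusive = mean under 30% yet at least half of replicates reach 30%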;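 note: positive control wells lacked labelled fibronectin entirely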
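Material: AH1F fibroblast monolayer depositing Alexa488-labelled fibronectin into matrix / Amount: 10000 AH1F cells per well / Signal: fluorescence 485/525 nm / Medium: DMEM, 2% serum / Compound: single dose, pinned / Incubation: 1 h cell adhesion before compound, then overnight fibronectin incubation / Reagent: Alexa488-FN, 24 nM final / Read-out: inhibition of fibronectin deposition signal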
PGC1a acetyl inh: PGC1a acetylation modulation, inhibitor mode; U2OS PGC1a acetylation, AlphaScreen anti-acetyl-lysine; with virally co-expressed GCN5 acetyltransferase; AID 651687; 350,000 tested, 0.17% active; inhibition, % at 15.6 µM;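 active = every replicate shows inhibition of at least 40%; inconclusive = mean inhibition at least 40% but some replicate below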;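 note: 0% = neutral control wells and 100% = positive control wells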
F508del corr: correctors of CFTR F508del function in bronchial epithelial cells; CFBE cells, YFP halide quenching; stimulated with forskolin plus potentiator P3; % fluorescence drop versus neutral controls; activity (quench increase), % at 7.58 µM; 350,000 tested, 0.36% active; AID 720511;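 active = mean added fluorescence quench of at least 8% versus neutral control, with both replicates also reaching 8%; inconclusive = only one of the mean or replicate conditions met; inactive = mean below 8% and not both replicates reaching 8%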;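 note: cells transiently co-express mutant CFTR-F508del with the halide-sensitive YFP; corrector assay measuring rescue of mutant channel to the surface after 24 h compound exposure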
EWS-Fli inh: EWS/Fli transcriptional activity inhibition. A673 NR0B1-luciferase reporter, viability-normalised. inhibition, % at 12.6 µM. 350,000 tested, 0.67% active. AID 651661;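 active = mean inhibition of at least 50% after viability correction, with every replicate also passing that limit; inconclusive = mean reaches 50% but only one of two replicates passes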;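 note: firefly luciferase signal divided by Alamar Blue viability fluorescence both relative to DMSO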
PAX8 reporter: lowers PAX8-driven luciferase in RMG-I cells. RMG-I TPO-luciferase reporter, SteadyGlo, 24 h. inhibition, % at 12.6 µM. 360,000 tested, 1.2% active;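 active = mean replicate inhibition at least 60% with every replicate also reaching 60%; inconclusive = only one of the two criteria is met; inactive = mean below 60% and not all replicates reaching 60%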;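 note: luciferase light reporting Pax8 driven TPO promoter activity; plate controls were median of neutral control wells for no effect and mitoxantrone controls for full effect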
HIV Env fusion: blocks HIV Env-driven cell-cell fusion; HeLa-JRFL Env/CEM21 cell fusion, luciferase; inhibition, % at 12.3 µM; 360,000 tested, 1.1% active; AID 651610;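 active = mean replicate inhibition score of at least 50 and every replicate individually at or above 50; inconclusive = only one of the two criteria met; inactive = mean below 50 and not all replicates reaching 50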;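 note: 0% = plate neutral controls and 100% = maraviroc near 300 nM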
* = called active by the depositor; ? = inconclusive; . = no result shown; ! = not confirmed by another sample; [ ] = another dose, or the depositor's remark. In the library only some 2.3% were active in any assay of this set; here they are far more common.

SMILES	FN deposition inh	PGC1a acetyl inh	F508del corr	EWS-Fli inh	PAX8 reporter	HIV Env fusion
O=C(Cc1ccncc1)NCC[C@H]1CC[C@H](NC(=O)C2CCOCC2)[C@@H](CO)O1	6.8	1.3	-0.4	1.4	-14.9	10.5[16.7 µM]
COc1ccc([C@@]23Oc4cc(OC)cc(OC)c4[C@]2(O)[C@H](O)[C@H](C(=O)N(C)C)[C@H]3c2ccccc2)cc1	17.9	.	-8.6	23.0	86.8*	7.8
CCc1nnc(NC(=O)CCS(=O)(=O)c2ccccc2)s1	5.3	-1.1	2.8	-28.5	9.4	6.0
COc1ccc(Cn2c(=O)[nH]c3cc(C(=O)N4CCN(Cc5ccccc5)CC4)ccc3c2=O)cc1	6.6	-15.4	.	.	25.0	23.9*
CN(C)C(=O)C[C@H]1CC[C@H]2[C@@H](COc3ccc(NS(=O)(=O)c4cccc(F)c4)cc3C(=O)N2C)O1	-2.5	-11.8	-1.5	2.2	8.7	4.2[16.7 µM]
COc1ccc2c3c([nH]c2c1)[C@H](CO)N(C(=O)C1CCCC1)CC31CN(S(C)(=O)=O)C1	.	.	-2.5	-3.2	-2.2	.
CC(C)C1CC(N(C)C)=CC(=S)N1 (stereo unspecified)	-9.3	.	-2.9	15.6	78.2*	58.3*
COc1ccc(C2CC(c3cccs3)=NN2C(=O)CCC(=O)O)cc1 (stereo unspecified)	2.5	8.6	-1.8	4.0	-0.8	12.9
C[C@@H]1CN([C@@H](C)CO)C(=O)c2cc(NC(=O)Nc3ccc(C(F)(F)F)cc3)ccc2O[C@H]1CN(C)Cc1ccc(C(F)(F)F)cc1	.	-2.9	1.3	-6.5	70.1*	6.6[16.7 µM]
CCN(Cc1ccncc1)C(=O)c1ccc2c(c1)S(=O)(=O)c1ccccc1C2=O	39.0*	6.8	0.2	10.8	-18.1	5.7
COc1cccc(N=Nc2ccc3cccnc3c2O)c1	9.1	.	8.3*	-46.1	49.6	-5.1
COc1ccc2c3c([nH]c2c1)[C@H](CO)N(Cc1ccc(Cl)cc1)CC31CN(Cc2ccccc2)C1	.	-3.2	0.3	-3.2	.	.
Cc1ccc(C(=O)OCC(=O)NCc2ccco2)cc1	4.3	-2.4	.	.	.	-46.2
CCCNC(=O)Nc1ccc2c(c1)C(=O)N(C)C[C@H](OC)[C@@H](C)CN(C(C)=O)[C@H](C)CO2	9.1	-12.4	-0.2	-1.5	1.9	-7.3[16.7 µM]
CCS(=O)(=O)c1ncc(Cl)c(C(=O)Nc2ccc(S(=O)(=O)N3CCC(C)CC3)cc2)n1	58.2*	.	-8.9	.	99.8*	64.8*
COc1c(F)c(F)c(C(=O)Nc2ccc(N3CCN(Cc4ccccc4)CC3)cc2)c(F)c1F	.	-0.3	.	.	.	64.6*
Cc1cc(N/N=C/c2ccc(O)cc2O)nc(-n2nc(C)cc2C)n1	17.2	34.8	.	.	25.0	55.8*
C[C@@H]1CN([C@@H](C)CO)C(=O)c2cc(NC(=O)NC3CCCCC3)ccc2O[C@@H](C)CCCCO[C@H]1CN(C)C(=O)Nc1cccc2ccccc12	3.6	-5.4	-2.8	1.9	-8.6	43.1[16.7 µM]
O=C(C1CC1)N1C[C@@H]2N[C@H](C1)C2c1ccc(-c2cccc(F)c2)cc1 (stereo partly specified)	2.0	-10.1	1.6	5.7	82.7*!	.
O=C(C[C@@H]1CC[C@@H]2[C@H](COC[C@@H](O)CN2C(=O)Nc2cccc(Cl)c2)O1)NCC1CCCCC1	-0.6	9.5	0.8	-12.7	1.4	.
Cc1ccc(S(=O)(=O)Nc2ccc3c(c2)CC(=O)N([C@@H](C)CO)C[C@@H](C)[C@H](CN(C)Cc2ccc(Cl)c(Cl)c2)O3)cc1	15.6	-7.5	1.4	19.4	92.0*	33.3[16.7 µM]
CC(C)NC(=O)N(C)C[C@H]1Oc2ccc(NC(=O)C3CCCCC3)cc2CC(=O)N([C@H](C)CO)C[C@@H]1C	.	.	-1.4	1.4	-5.0	18.7[16.7 µM]
CC(C)NC(=O)Nc1ccc2c(c1)C(=O)N(C)C[C@H](C)[C@@H](CN(C)C(=O)NC(C)C)O2	-3.6	.	.	.	.	.
Cc1cc(C)cc(NC(=O)c2ccc([N+](=O)[O-])o2)c1	-5.9	-246.5	4.2	17.3	74.6*	-4.4
O=C(COc1ccccc1-c1ccccc1)N/N=C/c1ccncc1	7.0	4.2	-0.3	2.6	3.1	-22.6
SMILES	FN deposition inh	PGC1a acetyl inh	F508del corr	EWS-Fli inh	PAX8 reporter	HIV Env fusion
O=C(CSc1nc2ccccc2c(=O)n1CCCN1CCOCC1)Nc1ccc(F)c(Cl)c1	6.8	0.3	-3.3	3.1	24.2	70.8*
COc1ccc(-c2cc(C3CCN(c4cc(Cl)nc(N)n4)CC3)[nH]n2)cc1	.	19.0	.	.	.	93.9*
CN(C)c1ccc(-c2ccnc3c2CC(C)(C(=O)NCC2CC2)O3)cc1 (stereo unspecified)	35.4*	.	-0.7	16.1	9.7	42.6
C[C@H](CO)N1C[C@H](C)[C@H](CN(C)Cc2ccc(Cl)c(Cl)c2)Oc2ccc(NC(=O)CCCN(C)C)cc2C1=O	3.3	0.9	1.3	70.2*	-9.2	-11.7[16.7 µM]
O=C1CCC(c2ccccc2)c2ccccc21 (stereo unspecified)	-7.6	-1.3	1.5	-5.4	7.1	-3.1
S=C(NCC1CCCO1)Nc1ccc(Cl)cc1 (stereo unspecified)	2.1	.	.	-0.8	-4.4	17.2
C[C@H]1CCCCO[C@@H](CN(C)C(=O)Nc2ccc(F)cc2)[C@@H](C)CN([C@@H](C)CO)C(=O)c2cc(NC(=O)Nc3ccc(C(F)(F)F)cc3)ccc2O1	.	5.0	2.1	0.9	32.8	13.0[16.7 µM]
C[C@@H]1CCCCO[C@H](CN(C)S(=O)(=O)c2cccs2)[C@@H](C)CN([C@H](C)CO)C(=O)c2cc(NS(C)(=O)=O)ccc2O1	.	4.3	-1.5	-5.8	3.1	8.8[16.7 µM]
CC(=O)Nc1ccc(C(=O)Nc2nc(-c3ccccn3)cs2)cc1	-11.7	5.0	1.9	-12.6	0.3	12.1
CCOc1ccc(N(C)S(=O)(=O)c2cc(-c3cc(C)no3)ccc2C(C)C)cc1	0.9	-64.7	-0.6	10.8	38.8	78.6*
N#C/C(=N/Nc1ccc(OC(F)(F)F)cc1)C(N)=S	-13.4	0.0	7.8	-35.0	80.8*	-33.1
CCCCCCCn1c(NC(=O)CC)nc2ccccc21	7.8	-2.6	3.9	40.5	49.4	72.2*
COc1ccc(OCc2n(CC(=O)OC3CC(C)CCC3C(C)C)c3ccccc3[n+]2C)cc1 (stereo unspecified)	8.1	-26.2	5.1	53.1*	99.4*	86.8*
CC[C@]12c3[nH]c4ccc(Cl)cc4c3CCN1C(=O)[C@@H](CC(=O)NC/C=C(\C)CCC=C(C)C)C[C@@H]2C(=O)N1CCN(C(=O)c2ccco2)CC1	-3.8	1.8	4.0	19.0	81.6*	-34.1
COc1ccc(C2C(C(=O)c3ccccc3)N3c4ccccc4C=CC3C2[N+](=O)[O-])cc1 (stereo unspecified)	-9.4	1.4	22.7*	-32.6	11.1	10.1
